In brackets after ≈: the same amount, converted by molar mass.
Tests used:
P388 = test: Inhibitory effect on the proliferation of murine leukemia (P388) cells; type: functional; settings: Mus musculus, read-out: ID50 (the source's name)
Vaccinia virus [1] = test: Minimum inhibitory concentration against vaccinia virus embryonic skin muscle cell cultures; type: functional; settings: Orthopoxvirus vaccinia
[2] = Minimum cytotoxic concentration in primary rabbit kidney (PRK) cell cultures; type: functional, Oryctolagus cuniculus
Vaccinia virus [3] = test: Minimum cytotoxic concentration against vaccinia virus in primary rabbit kidney cell cultures; type: functional; settings: Orthopoxvirus vaccinia
Vaccinia virus [4] = test: Minimum inhibitory concentration against vaccinia virus in Vero cell cultures of experiment 2; type: functional; settings: Orthopoxvirus vaccinia
Vaccinia virus [5] = test: Minimum cytotoxic concentration against vaccinia virus embryonic skin muscle cell cultures; type: functional; settings: Orthopoxvirus vaccinia
Human alphaherpesvirus 1 = test: Minimum inhibitory concentration against Herpes simplex virus 1(KOS); type: functional
Calf thymus DNA = test: Relative binding constant to calf thymus DNA; type: nucleic-acid assay; settings: Bos taurus
Outline: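 Ethidium displacement: Tris-EDTA buffer pH 8 with 1.3 μM ethidium bromide and calf thymus DNA (1.35 μM final); drug aliquots added, fluorescence read after a few minutes' equilibration (excitation 525 nm, emission 600 nm). Drug level giving 50% fluorescence decrease converted to relative binding constant taking ethidium binding constant as 10^7 M-1.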

Raji = test: Inhibitory effect on the proliferation of human B lymphoblast (Raji ) cells; type: functional; settings: read-out: ID50 (the source's name)
Vaccinia virus [6] = test: Minimum inhibitory concentration against Vaccinia virus; type: functional; settings: Orthopoxvirus vaccinia
Vaccinia virus [7] = test: Minimum inhibitory concentration against vaccinia virus in Vero cell cultures of experiment 1; type: functional; settings: Orthopoxvirus vaccinia
Vaccinia virus [8] = test: (§1) Minimum inhibitory concentration against vaccinia virus in primary rabbit kidney cell cultures of experiment 2; type: functional, Orthopoxvirus vaccinia; settings: Orthopoxvirus vaccinia; read-out: MIC
Vaccinia virus [9] = test: Minimum cytotoxic concentration against vaccinia virus in Vero cell cultures; type: functional; settings: Orthopoxvirus vaccinia
Vaccinia virus [10] = test: Minimum inhibitory concentration against vaccinia virus in primary rabbit kidney cell cultures of experiment 1; type: functional; settings: Orthopoxvirus vaccinia
L1210 = test: Inhibitory effect on the proliferation of murine leukemia (L1210 ) cells; type: functional; settings: Mus musculus, read-out: ID50 (the source's name)
Human alphaherpesvirus 2 = test: Minimum inhibitory concentration against Herpes simplex virus 2(G); type: functional
[11] = Inhibition of Moloney Murine Leukemia Associated Reverse Transcriptase; type: functional, Mus musculus
[12] = tested on: Vesicular stomatitis virus; test: Minimum inhibitory concentration against Vesicular stomatitis virus; type: functional
Vaccinia virus [13] = test: Minimum cytotoxic concentration against vaccinia virus in HeLa cell cultures; type: functional; settings: Orthopoxvirus vaccinia
[14] = Inhibitory effect on the proliferation of human T-lymphoblast (Molt/4F ) cells; type: functional; settings: read-out: ID50 (the source's name)
FM3A = test: Inhibitory effect on the proliferation of murine mammary carcinoma (FM3A ) cells; type: functional; settings: Mus musculus, read-out: ID50 (the source's name)
Vaccinia virus [15] = test: as §1; type: functional; settings: Orthopoxvirus vaccinia

Structure (SMILES) | IC50 (P388) [µg/mL] | MIC (Vaccinia virus [1]) [µg/mL] | MCC [2] [µg/mL] | MCC (Vaccinia virus [3]) [µg/mL] | MIC (Vaccinia virus [4]) [µg/mL] | MCC (Vaccinia virus [5]) [µg/mL] | MIC (Human alphaherpesvirus 1) [µg/mL] | Binding constant (Calf thymus DNA) [M⁻¹] | IC50 (Raji) [µg/mL] | MIC (Vaccinia virus [6]) [µg/mL] | MIC (Vaccinia virus [7]) [µg/mL] | MIC (Vaccinia virus [8]) [µg/mL] | MCC (Vaccinia virus [9]) [µg/mL] | MIC (Vaccinia virus [10]) [µg/mL] | IC50 (L1210) [µg/mL] | MIC (Human alphaherpesvirus 2) [µg/mL] | ID50 [11] [µg/mL] | MIC [12] [µg/mL] | MCC (Vaccinia virus [13]) [µg/mL] | MIC (Vaccinia virus [15]) [µg/mL] | further results
Cl.Cl.Cn1cc(NC(=O)c2cc(NC(=O)CCCCCCC(=O)Nc3cc(C(=O)Nc4cc(C(=O)NCCC(=N)N)n(C)c4)n(C)c3)cn2C)cc1C(=O)NCCC(=N)N | 0.7 | 0.07 | >10 | > 40 | 7 | > 200 | > 10 | 2.5e+07 | 2.14 | 0.2 | 7 | 2 | > 40 | 0.7 | 3.34 | > 10 | 21.3 | > 10 | > 200 | 2 | IC50 [14]: 1.74 µg/mL; IC50 (FM3A): 3.15 µg/mL
O=C(O)C1=CC(=C(c2ccc(O)c(C(=O)O)c2)c2ccc(O)c(C(=O)O)c2)C=CC1=O [AURINTRICARBOXYLIC ACID] |  |  |  |  |  |  |  |  |  |  |  |  |  |  |  |  | 1.42 (≈ 3.36 µM) |  |  |  | 
Cn1cc(NC(=O)c2cc(NC(=O)c3cc(NC=O)cn3C)cn2C)cc1C(=O)NCCC(=N)N [STALLIMYCIN] | > 20 |  |  |  |  |  |  | 8e+06 | 24 (≈ 49.8 µM) |  |  |  |  |  | 27 (≈ 56.1 µM) |  |  |  |  |  | IC50 (FM3A): 31 µg/mL (≈ 64.4 µM)
NC(=O)c1ncn([C@@H]2O[C@H](CO)[C@@H](O)[C@H]2O)n1 [RIBAVIRIN] |  | 70 (≈ 287 µM) | >400 | > 400 | 20 (≈ 81.9 µM) | > 400 | > 400 |  |  | 20 (≈ 81.9 µM) | 7 (≈ 28.7 µM) | 20 (≈ 81.9 µM) | > 400 | 20 (≈ 81.9 µM) |  | 300 (≈ 1230 µM) |  | > 400 | > 400 | 7 (≈ 28.7 µM) | 
Cl.Cl.Cn1cc(NC(=O)c2cc(NC(=O)CCCCCC(=O)Nc3cc(C(=O)Nc4cc(C(=O)NCCC(=N)N)n(C)c4)n(C)c3)cn2C)cc1C(=O)NCCC(=N)N | 4.4 | 0.7 | 400 | > 200 | 20 | 200 | 150 | 1.2e+07 | 11.1 | 2 | 20 | 20 | > 200 | 7 | > 100 | 70 | 72.5 | > 200 | > 200 | 7 | IC50 [14]: 5.74 µg/mL; IC50 (FM3A): > 100 µg/mL
Cl.Cl.Cn1cc(NC(=O)c2cc(NC(=O)c3cc(NC(=O)CCC(=O)Nc4cc(C(=O)Nc5cc(C(=O)Nc6cc(C(=O)NCCC(=N)N)n(C)c6)n(C)c5)n(C)c4)cn3C)cn2C)cc1C(=O)NCCC(=N)N | > 20 | > 4 |  | > 4 | > 4 | > 4 |  |  | 41.4 |  | > 4 | > 10 | > 4 | > 4 | > 100 |  | >400 |  | > 20 | > 4 | IC50 [14]: 2.85 µg/mL; IC50 (FM3A): 4.29 µg/mL
Nc1nccc2c1ncn2[C@@H]1C[C@H](CO)[C@@H](O)[C@H]1O [3-DEAZAARISTEROMYCIN A] |  | 2 (≈ 7.57 µM) | >400 | > 400 | 0.2 (≈ 0.757 µM) | > 400 | > 400 |  |  | 2 (≈ 7.57 µM) | 0.2 (≈ 0.757 µM) | 0.7 (≈ 2.65 µM) | > 200 | 2 (≈ 7.57 µM) |  | 300 (≈ 1140 µM) |  | 0.7 (≈ 2.65 µM) | > 400 | 2 (≈ 7.57 µM) | 
Cl.Cl.Cn1cc(NC(=O)c2cc(NC(=O)CCCC(=O)Nc3cc(C(=O)Nc4cc(C(=O)NCCC(=N)N)n(C)c4)n(C)c3)cn2C)cc1C(=O)NCCC(=N)N | 6.4 | 7 | >200 | > 200 | 150 | 400 | > 200 | 1.8e+07 | > 100 | 7 | 70 | 40 | > 400 | 20 | > 100 | 200 | 39.9 | > 200 | > 400 | 20 | IC50 [14]: > 100 µg/mL; IC50 (FM3A): > 100 µg/mL
Nc1ncnc2c1ccn2[C@@H]1O[C@H](CO)[C@@H](O)[C@H]1O [TUBERCIDIN] |  | 0.07 (≈ 0.263 µM) | >1 | > 0.4 | 0.02 (≈ 0.0751 µM) | > 0.1 | > 0.4 |  |  | > 0.1 | 0.02 (≈ 0.0751 µM) | 0.2 (≈ 0.751 µM) | > 0.4 | > 0.1 |  | > 0.4 |  | 0.2 (≈ 0.751 µM) | > 1 | 0.2 (≈ 0.751 µM) | 
Cn1cc(NC(=O)c2cc(NC(=O)CCC(=O)Nc3cc(C(=O)Nc4cc(C(=O)NCCC(=N)N)n(C)c4)n(C)c3)cn2C)cc1C(=O)NCCC(=N)N |  |  |  |  |  |  |  | 7.2e+07 |  |  |  |  |  |  |  |  |  |  |  |  | 
Cl.Cl.Cn1cc(NC(=O)c2cc(NC(=O)CC(=O)Nc3cc(C(=O)Nc4cc(C(=O)NCCC(=N)N)n(C)c4)n(C)c3)cn2C)cc1C(=O)NCCC(=N)N | 0.91 | 0.2 | >10 | 40 | 2 | > 40 | > 4 | 3.6e+07 | 3.39 | 0.2 | 2 | 2 | > 40 | 2 | 28.5 | > 4 | 39 | > 10 | > 40 | 2 | IC50 [14]: 2.85 µg/mL; IC50 (FM3A): 5.87 µg/mL
Cl.Cl.Cn1cc(NC(=O)c2cc(NC(=O)CCCCC(=O)Nc3cc(C(=O)Nc4cc(C(=O)NCCC(=N)N)n(C)c4)n(C)c3)cn2C)cc1C(=O)NCCC(=N)N | 1.05 | 7 | >40 | > 40 | 2 | 100 | > 10 | 1e+07 | 13.3 | 0.7 | 1 | 0.7 | > 400 | 100 | 24.3 | > 10 | 57.2 | > 10 | > 400 | 2 | IC50 [14]: 5.62 µg/mL; IC50 (FM3A): 57.8 µg/mL
Cn1cc(NC(=O)c2cc(NC(=O)CNC(=N)N)cn2C)cc1C(=O)NCCC(=N)N |  |  |  |  |  |  |  | 1.9e+07 |  |  |  |  |  |  |  |  |  |  |  |  | 

Source: ChEMBL document CHEMBL1124666, “Novel linked antiviral and antitumor agents related to netropsin and distamycin: synthesis and biological evaluation” (1989)
